Measured values: ChEMBL document CHEMBL1165858, “Synthesis and biological evaluation of beta-chloro vinyl chalcones as inhibitors of TNF-alpha and IL-6 with antimicrobial activity” (Eur J Med Chem, 2010)
In brackets after ≈: the same amount, converted by molar mass. Activity calls are given as the source filed them. The rule behind the calls is not given here.

Columns and labels:
Klebsiella pneumoniae [1] = test: Antibacterial activity against Klebsiella pneumoniae NCIM 5082 after 24 hrs by disc diffusion method; format: functional; conditions: for MIC: Klebsiella pneumoniae, NCIM 5082, 24 h
Procedure, shortened: (§1)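 Paper disc diffusion (6.25 mm Whatman no.1 discs, dry-heat sterilized at 140 °C for 1 h) loaded with compounds at different concentrations in DMSO. Discs were placed in triplicate on nutrient agar seeded with fresh bacterial culture and incubated at 37 °C for 24 h, with solvent and growth controls. Zones of inhibition (mm) and MIC, the concentration completely inhibiting growth, were recorded.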

Proteus vulgaris [2] = test: Antibacterial activity against Proteus vulgaris NCIM 2813 after 24 hrs by disc diffusion method; format: functional; conditions: for MIC: Proteus vulgaris, NCIM 2813, 24 h; procedure, shortened: as §1
Aspergillus fumigatus = test: Antibacterial activity against Aspergillus fumigatus NCIM 902 after 72 hrs by disc diffusion method; format: functional; conditions: for MIC: Aspergillus fumigatus, NCIM 902, 72 h
Procedure, shortened: (§2)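 Agar disc diffusion against fungi. Fungi were maintained on potato dextrose agar at (25 ± 2) °C for five days before use. Compounds were dissolved in DMSO (10 mg/mL initial solutions) and loaded on discs placed on freshly seeded plates alongside a solvent control disc. Plates were held at 4 °C for 24 h for diffusion, then incubated at 37 ± 5 °C for 72 h. Zones of inhibition (mm) and MICs were recorded.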

Aspergillus niger = test: Antibacterial activity against Aspergillus niger NCIM 545 after 72 hrs by disc diffusion method; format: functional; conditions: for MIC: Aspergillus niger, NCIM 545, 72 h; procedure, shortened: as §2
Trichoderma viride = test: Antibacterial activity against Trichoderma viride TT after 72 hrs by disc diffusion method; format: functional; conditions: for MIC: Trichoderma viride, TT, 72 h; procedure, shortened: as §2
Candida albicans = test: Antibacterial activity against Candida albicans NCIM 3100 after 72 hrs by disc diffusion method; format: functional; conditions: for MIC: Candida albicans, NCIM 3100, 72 h; procedure, shortened: as §2
Penicillium chrysogenum = test: Antibacterial activity against Penicillium chrysogenum NCIM 707 after 72 hrs by disc diffusion method; format: functional; conditions: for MIC: Penicillium chrysogenum, NCIM 707, 72 h; procedure, shortened: as §2
THP-1 [3] = test: Antiinflammatory activity in human THP1 cells assessed as inhibition of LPS-induced TNFalpha secretion at 10 uM treated 30 mins before LPS challenge measured after 24 hrs by ELISA relative to control; format: functional
Procedure, shortened: (§3)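 THP-1 cells were grown in RPMI 1640 with 10% FBS and penicillin/streptomycin, then differentiated with PMA. Compound or vehicle (0.5% DMSO) was added for 30 min at 37 °C, followed by LPS (E. coli 0127:B8, final 1 µg/mL). After 24 h at 37 °C in 5% CO2, TNF-α and IL-6 in the supernatants were quantified by ELISA. Values are the mean of n = 2.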

THP-1 [4] = test: Antiinflammatory activity in human THP1 cells assessed as inhibition of LPS-induced IL-6 secretion at 10 uM treated 30 mins before LPS challenge measured after 24 hrs by ELISA relative to control; format: functional; procedure, shortened: as §3
[5] = Cytotoxicity against […] at 10 uM; format: cell-based
Bacillus subtilis [6] = test: Antibacterial activity against Bacillus subtilis NCIM 2546 after 24 hrs by disc diffusion method; format: functional; conditions: for MIC: Bacillus subtilis, NCIM 2546, 24 h; procedure, shortened: as §1
Escherichia coli [7] = test: Antibacterial activity against Escherichia coli NCIM 2065 after 24 hrs by disc diffusion method; format: functional; conditions: for MIC: Escherichia coli, NCIM 2065, 24 h; procedure, shortened: as §1
Staphylococcus aureus [8] = test: Antibacterial activity against Staphylococcus aureus NCIM 2120 after 24 hrs by disc diffusion method; format: functional; conditions: for MIC: Staphylococcus aureus, NCIM 2120, 24 h; procedure, shortened: as §1
Staphylococcus aureus [9] = test: Antibacterial activity against Staphylococcus aureus NCIM 2120 at > 100 […] after 24 hrs by disc diffusion method; format: functional, organism-based
Klebsiella pneumoniae [10] = test: Antibacterial activity against Klebsiella pneumoniae NCIM 5082 at > 100 […] after 24 hrs by disc diffusion method; format: functional, organism-based
Proteus vulgaris [11] = test: Antibacterial activity against Proteus vulgaris NCIM 2813 at > 100 […] after 24 hrs by disc diffusion method; format: functional, organism-based
Bacillus subtilis [12] = test: Antibacterial activity against Bacillus subtilis NCIM 2546 at > 100 […] after 24 hrs by disc diffusion method; format: functional, organism-based
Escherichia coli [13] = test: Antibacterial activity against Escherichia coli NCIM 2065 at > 100 […] after 24 hrs by disc diffusion method; format: functional, organism-based

SMILES	inhibition zone (IZ) (Klebsiella pneumoniae [1])	MIC (Klebsiella pneumoniae [1])	inhibition zone (IZ) (Proteus vulgaris [2])	inhibition zone (IZ) (Aspergillus fumigatus)	MIC (Aspergillus fumigatus)	inhibition zone (IZ) (Aspergillus niger)	MIC (Aspergillus niger)	inhibition zone (IZ) (Trichoderma viride)	MIC (Trichoderma viride)	inhibition zone (IZ) (Candida albicans)	inhibition zone (IZ) (Penicillium chrysogenum)	inhibition at 10 µM (THP-1 [3])	inhibition at 10 µM (THP-1 [4])	Activity [5]	inhibition zone (IZ) (Bacillus subtilis [6])	MIC (Bacillus subtilis [6])	inhibition zone (IZ) (Escherichia coli [7])	inhibition zone (IZ) (Staphylococcus aureus [8])	MIC (Staphylococcus aureus [8])	MIC (Penicillium chrysogenum)	further results
COc1cc(O)c(C(=O)/C=C/C=C(\Cl)c2ccc(Cl)cc2)c(OC)c1	18 mm	25 µg/mL (≈ 65.9 µM)	15 mm	17 mm	25 µg/mL (≈ 65.9 µM)	16 mm	50 µg/mL (≈ 132 µM)	15 mm	50 µg/mL (≈ 132 µM)	12 mm	12 mm	13%	74%	Non-toxic	20 mm	25 µg/mL (≈ 65.9 µM)	15 mm	18 mm	25 µg/mL (≈ 65.9 µM)	–	MIC (Proteus vulgaris [2]): 50 µg/mL (≈ 132 µM); MIC (Escherichia coli [7]): 50 µg/mL (≈ 132 µM)
COc1cccc(/C(Cl)=C/C=C/C(=O)c2c(O)cc(OC)cc2OC)c1	14 mm	50 µg/mL (≈ 133 µM)	–	16 mm	50 µg/mL (≈ 133 µM)	16 mm	50 µg/mL (≈ 133 µM)	16 mm	50 µg/mL (≈ 133 µM)	13 mm	17 mm	11%	39%	Non-toxic	–	–	10 mm	15 mm	50 µg/mL (≈ 133 µM)	25 µg/mL (≈ 66.7 µM)	–
OC(Cn1cncn1)(Cn1cncn1)c1ccc(F)cc1F [FLUCONAZOLE]	–	–	–	20 mm	25 µg/mL (≈ 81.6 µM)	20 mm	25 µg/mL (≈ 81.6 µM)	22 mm	25 µg/mL (≈ 81.6 µM)	18 mm	22 mm	–	–	–	–	–	–	–	–	25 µg/mL (≈ 81.6 µM)	MIC (Candida albicans): 25 µg/mL (≈ 81.6 µM)
COc1cc(O)c(C(=O)/C=C/C=C(\Cl)c2ccc(Br)cc2)c(OC)c1	20 mm	25 µg/mL (≈ 59 µM)	12 mm	20 mm	25 µg/mL (≈ 59 µM)	14 mm	50 µg/mL (≈ 118 µM)	18 mm	25 µg/mL (≈ 59 µM)	14 mm	18 mm	8%	58%	Non-toxic	18 mm	25 µg/mL (≈ 59 µM)	15 mm	14 mm	50 µg/mL (≈ 118 µM)	25 µg/mL (≈ 59 µM)	MIC (Candida albicans): 25 µg/mL (≈ 59 µM); MIC (Escherichia coli [7]): 50 µg/mL (≈ 118 µM)
COc1cc(OC)cc(/C(Cl)=C/C=C/C(=O)c2c(O)cc(OC)cc2OC)c1	–	–	–	14 mm	50 µg/mL (≈ 124 µM)	16 mm	50 µg/mL (≈ 124 µM)	14 mm	50 µg/mL (≈ 124 µM)	12 mm	15 mm	13%	45%	Non-toxic	–	–	–	–	–	50 µg/mL (≈ 124 µM)	MIC (Staphylococcus aureus [9]): inactive; MIC (Klebsiella pneumoniae [10]): inactive; MIC (Proteus vulgaris [11]): inactive; MIC (Bacillus subtilis [12]): inactive; MIC (Escherichia coli [13]): inactive
COc1cc(O)c(C(=O)/C=C/C=C(\Cl)c2ccc(F)cc2)c(OC)c1	14 mm	50 µg/mL (≈ 138 µM)	18 mm	14 mm	50 µg/mL (≈ 138 µM)	17 mm	25 µg/mL (≈ 68.9 µM)	16 mm	50 µg/mL (≈ 138 µM)	10 mm	14 mm	16%	83%	Non-toxic	22 mm	25 µg/mL (≈ 68.9 µM)	16 mm	14 mm	50 µg/mL (≈ 138 µM)	50 µg/mL (≈ 138 µM)	MIC (Proteus vulgaris [2]): 25 µg/mL (≈ 68.9 µM); MIC (Escherichia coli [7]): 50 µg/mL (≈ 138 µM)
COc1cc(O)c(C(=O)/C=C/C=C(\Cl)c2ccc(Cl)cc2Cl)c(OC)c1	15 mm	50 µg/mL (≈ 121 µM)	19 mm	17 mm	50 µg/mL (≈ 121 µM)	10 mm	–	18 mm	25 µg/mL (≈ 60.4 µM)	10 mm	17 mm	0%	67%	Non-toxic	17 mm	50 µg/mL (≈ 121 µM)	14 mm	19 mm	25 µg/mL (≈ 60.4 µM)	25 µg/mL (≈ 60.4 µM)	MIC (Proteus vulgaris [2]): 25 µg/mL (≈ 60.4 µM); MIC (Escherichia coli [7]): 50 µg/mL (≈ 121 µM)
